In ChEMBL document CHEMBL5046320, “A Stepwise Targeting Curcumin Derivative, Ser@TPP@CUR, for Acute Kidney Injury” (ACS Med Chem Lett, 2022):
Calls of active or inactive are those of the source.

Legend:
[1] = Drug uptake in LPS stimulated human HK-2 cells pretreated with LPS for 12 hrs followed by compound addition incubated for 2 to 6 hrs by inversed fluorescence microscope analysis; assay type: ADME, cell-based; conditions: time 2-6 hrs
How it was run: (§1)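 HK-2 cells with or without LPS treatment incubated with compound for 2.0 and 6.0 h; uptake imaged by fluorescence microscopy; flow cytometry at 2.0 h.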

[2] = Drug uptake in human HK-2 cells assessed as increase in fluorescence intensity pretreated with LPS for 12 hrs followed by compound addition incubated for 6 hrs by mitotracker red based inverted microscopic analysis; assay type: ADME, cell-based; conditions: hk-2, 6 h
How it was run: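 HK-2 cells co-stained with MitoTracker Red; mitochondrial colocalization of compound imaged by fluorescence microscopy; free CUR as control.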

HK-2 [3] = assay: Nephroprotective activity against LPS induced human HK-2 cells assessed as increase in cell viability at 3 ug/ml incubated for 24 hrs by MTT assay relative to control; assay type: functional; conditions: dose 3 µg/ml
How it was run: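 HK-2 cells exposed to 15 μg/mL LPS for 24 h; viability assessed by MTT assay; n = 6.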

[4] = Drug distribution in kidney of acute kidney injured Balb/c mouse model assessed as increase in CUR level at 4 mg/kg, iv after 2 hrs of administration by IVIS Lumina III analysis; assay type: ADME, organism-based; conditions: in vivo
How it was run: (§2)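 Normal or AKI mice given intravenous dose (CUR, 4 mg/kg); heart, lung, liver, spleen and kidney imaged ex vivo 2 h later on IVIS Lumina III; tissue distribution as mean ± SD, n = 6.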

[5] = Drug distribution in kidney of acute kidney injured Balb/c mouse model assessed as KIM1 receptor mediated endocytosis at 4 mg/kg, iv by fluorescence imaging based assay; assay type: ADME, organism-based; conditions: in vivo
How it was run: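 Renal tissue of AKI mice examined by fluorescence imaging for colocalization of compound (green) with immunostained KIM-1 receptor (red); free CUR as control.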

HK-2 [6] = assay: Antioxidant activity in human HK-2 cells assessed as reduction in LPS induced mitochondrial reactive oxygen species generation at 7.16 ug/ml pretreated with LPS for 24 hr followed by compound addition incubated for 2 hr by MitoSOX staining based inverted fluorescent microscopic analysis; assay type: functional, cell-based; conditions: dose 7.16 µg/ml
How it was run: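 LPS-treated HK-2 cells exposed to test agent (7.16 μg/mL); mitochondrial superoxide visualised with MitoSOX Red indicator by fluorescence imaging.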

HK-2 [7] = assay: Antioxidant activity in human HK-2 cells assessed as reduction in LPS induced intracellular nitrotyrosine expression level pretreated with LPS for 24 hr followed by compound addition incubated for 2 hr by fluorescence imaging based assay; assay type: functional, cell-based
HK-2 [8] = assay: Induction of apoptosis in LPS-induced human HK-2 cells assessed as inhibition of cytochrome c protein expression pretreated with LPS followed by compound addition incubated for 24 hrs by immunoblotting analysis; assay type: functional, cell-based
How it was run: (§3)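 LPS-treated HK-2 cells; cytochrome c in mitochondrial and cytosolic fractions, cleaved caspase-9 and cleaved caspase-3 detected by immunoblot, normalised to β-actin; mean ± SD, n = 3.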

HK-2 [9] = assay: Induction of apoptosis in LPS-induced HK-2 cells assessed as inhibition of cleaved caspase-3 protein expression pretreated with LPS followed by compound addition incubated for 24 hrs by immunoblotting analysis; assay type: functional, cell-based; conditions: Homo sapiens; how it was run: as §3
HK-2 [10] = assay: Induction of apoptosis in LPS-induced HK-2 cells assessed as inhibition of cleaved caspase-9 protein expression pretreated with LPS followed by compound addition incubated for 24 hrs by immunoblotting analysis; assay type: functional, cell-based; conditions: Homo sapiens; how it was run: as §3
HK-2 [11] = assay: Induction of apoptosis in LPS-induced HK-2 cells assessed as increase in mitochondrial cytochrome C protein expression pretreated with LPS followed by compound addition incubated for 24 hrs by immunoblotting analysis; assay type: functional, cell-based; conditions: Homo sapiens; how it was run: as §3
Mus musculus [12] = assay: Nephroprotective activity against LPS-induced acute kidney injured Balb/c mouse model assessed as reduction in serum creatinine level at 4 mg/kg,iv by automatic biochemical analysis; assay type: functional, organism-based
How it was run: (§4)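 Scr and BUN measured on automatic biochemical analyzer 24 h after administration (CUR, 4 mg/kg) to LPS-induced AKI mice; n = 6.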

Mus musculus [13] = assay: Nephroprotective activity against LPS-induced acute kidney injured Balb/c mouse model assessed as reduction in blood urea nitrogen level at 4 mg/kg,iv by automatic biochemical analysis; assay type: functional, organism-based; how it was run: as §4
Kidney [14] = assay: Antioxidant activity against LPS-induced acute kidney injured Balb/c mouse model assessed as increase in kidney superoxide dismutase level at 4 mg/kg,iv; assay type: functional, organism-based
How it was run: (§5)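 SOD, GSH and MDA levels determined in renal tissue of LPS-induced AKI mice after treatment at CUR 4 mg/kg; n = 6.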

Kidney [15] = assay: Antioxidant activity against LPS-induced acute kidney injured Balb/c mouse model assessed as increase in kidney GSH level at 4 mg/kg,iv; assay type: functional, organism-based; how it was run: as §5
Kidney [16] = assay: Antioxidant activity against LPS-induced acute kidney injured Balb/c mouse model assessed as reduction of increased MDA level at 4 mg/kg,iv; assay type: functional, organism-based; how it was run: as §5
Mus musculus [17] = assay: Antioxidant activity against LPS-induced acute kidney injured Balb/c mouse mitochondrial fraction of kidney assessed as reduction of H2O2 generation at 4 mg/kg,iv by Amplex Red dye Hydrogen Peroxide assay; assay type: functional, organism-based; conditions: Mitochondria
How it was run: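 Mitochondria isolated intact from renal tissue of LPS-induced AKI mice; H₂O₂ production measured with Amplex Red H₂O₂/peroxidase detection kit after treatment at CUR 4 mg/kg; n = 6.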

Kidney [18] = assay: Anti-inflammatory activity against LPS-induced acute kidney injured Balb/c mouse model assessed as reduction in kidney TNF alpha level at 4 mg/kg,iv by ELISA; assay type: functional, organism-based
How it was run: (§6)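 TNF-α and IL-6 measured by ELISA in renal tissue of LPS-induced AKI mice after CUR-based treatment (CUR, 4 mg/kg); n = 6.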

Kidney [19] = assay: Anti-inflammatory activity against LPS-induced acute kidney injured Balb/c mouse model assessed as reduction in kidney IL-6 level at 4 mg/kg,iv by ELISA; assay type: functional, organism-based; how it was run: as §6
Kidney [20] = assay: Nephroprotective activity against acute kidney injured Balb/c mouse kidney assessed as decrease in vacuolar degeneration at 4 mg/kg,iv by H and E staining based assay; assay type: functional, organism-based
How it was run: (§7)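 Renal tissue of AKI mice stained with H&E and examined by optical microscopy for tubular epithelial swelling, vacuolar degeneration and brush border loss; treatment at CUR 4 mg/kg.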

Kidney [21] = assay: Nephroprotective activity against acute kidney injured Balb/c mouse kidney assessed as decrease in swollen tubular epithelial cells at 4 mg/kg,iv by H and E staining based assay; assay type: functional, organism-based; how it was run: as §7
Kidney [22] = assay: Nephroprotective activity against acute kidney injured Balb/c mouse kidney assessed as decrease in disappeared and expanded tubular border brush at 4 mg/kg,iv by H and E staining based assay; assay type: functional, organism-based; how it was run: as §7
Kidney [23] = assay: Antioxidant activity against acute kidney injured Balb/c mouse kidney assessed as reduction of nitrotyrosine expression at 4 mg/kg,iv by immunohistochemistry analysis; assay type: functional, organism-based
How it was run: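 Renal sections from AKI mice stained by immunohistochemistry for nitrotyrosine after treatment at CUR 4 mg/kg; scale bar 50 μm.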

[24] = Drug distribution in kidney of Balb/c mouse model assessed as increase in CUR level at 4 mg/kg, iv after 2 hrs of administration by IVIS Lumina III analysis; assay type: ADME, organism-based; conditions: in vivo; how it was run: as §2
[25] = Drug uptake in LPS stimulated human HK-2 cells pretreated with LPS for 12 hrs followed by compound addition incubated for 2 to 6 hrs by flow cytometry method; assay type: ADME, cell-based; conditions: time 2-6 hrs; how it was run: as §1
[26] = Drug uptake in human HK-2 cells incubated for 2 to 6 hrs by inversed fluorescence microscope analysis; assay type: ADME, cell-based; conditions: time 2-6 hrs; how it was run: as §1
[27] = Drug uptake in LPS induced inflammation in human HK-2 cells assessed as decrease internalization in presence of Ser pretreated with LPS for 6 hr followed by compound addition incubated for 2 hr by flow cytometry; conditions: hk-2, 2 h

COc1cc(/C=C/C(=O)CC(=O)/C=C/c2ccc(OC(=O)C(N)CO)c(OC)c2)ccc1OC(=O)CCCC[P+](c1ccccc1)(c1ccccc1)c1ccccc1.[Br-] (configuration not stated)
active: Activity (HK-2 [6]) | Activity (HK-2 [7]) | Activity (HK-2 [8]) | Activity (HK-2 [9]) | Activity (HK-2 [10]) | Activity (HK-2 [11]) | Activity (Mus musculus [12]) | Activity (Mus musculus [13]) | Activity (Kidney [14]) | Activity (Kidney [15]) | Activity (Kidney [16]) | Activity (Mus musculus [17]) | Activity (Kidney [18]) | Activity (Kidney [19]) | Activity (Kidney [20]) | Activity (Kidney [21]) | Activity (Kidney [22]) | Activity (Kidney [23])
Not Active: Drug uptake [24] | Drug uptake [26]
40%: Activity (HK-2 [3])
Active: Drug uptake [1] | Drug uptake [2] | Drug uptake [4] | Drug uptake [5] | Drug uptake [25] | Drug uptake [27]
